Assay results reported in ChEMBL document CHEMBL3259739, “Synthesis and structure-activity relationship of trisubstituted thiazoles as Cdc7 kinase inhibitors” (Eur J Med Chem, 2014).

Biological target: T1, Mitogen-activated protein kinase kinase kinase 19 (Homo sapiens) (UniProt Q56UN5)
T1 sequence (whole entry): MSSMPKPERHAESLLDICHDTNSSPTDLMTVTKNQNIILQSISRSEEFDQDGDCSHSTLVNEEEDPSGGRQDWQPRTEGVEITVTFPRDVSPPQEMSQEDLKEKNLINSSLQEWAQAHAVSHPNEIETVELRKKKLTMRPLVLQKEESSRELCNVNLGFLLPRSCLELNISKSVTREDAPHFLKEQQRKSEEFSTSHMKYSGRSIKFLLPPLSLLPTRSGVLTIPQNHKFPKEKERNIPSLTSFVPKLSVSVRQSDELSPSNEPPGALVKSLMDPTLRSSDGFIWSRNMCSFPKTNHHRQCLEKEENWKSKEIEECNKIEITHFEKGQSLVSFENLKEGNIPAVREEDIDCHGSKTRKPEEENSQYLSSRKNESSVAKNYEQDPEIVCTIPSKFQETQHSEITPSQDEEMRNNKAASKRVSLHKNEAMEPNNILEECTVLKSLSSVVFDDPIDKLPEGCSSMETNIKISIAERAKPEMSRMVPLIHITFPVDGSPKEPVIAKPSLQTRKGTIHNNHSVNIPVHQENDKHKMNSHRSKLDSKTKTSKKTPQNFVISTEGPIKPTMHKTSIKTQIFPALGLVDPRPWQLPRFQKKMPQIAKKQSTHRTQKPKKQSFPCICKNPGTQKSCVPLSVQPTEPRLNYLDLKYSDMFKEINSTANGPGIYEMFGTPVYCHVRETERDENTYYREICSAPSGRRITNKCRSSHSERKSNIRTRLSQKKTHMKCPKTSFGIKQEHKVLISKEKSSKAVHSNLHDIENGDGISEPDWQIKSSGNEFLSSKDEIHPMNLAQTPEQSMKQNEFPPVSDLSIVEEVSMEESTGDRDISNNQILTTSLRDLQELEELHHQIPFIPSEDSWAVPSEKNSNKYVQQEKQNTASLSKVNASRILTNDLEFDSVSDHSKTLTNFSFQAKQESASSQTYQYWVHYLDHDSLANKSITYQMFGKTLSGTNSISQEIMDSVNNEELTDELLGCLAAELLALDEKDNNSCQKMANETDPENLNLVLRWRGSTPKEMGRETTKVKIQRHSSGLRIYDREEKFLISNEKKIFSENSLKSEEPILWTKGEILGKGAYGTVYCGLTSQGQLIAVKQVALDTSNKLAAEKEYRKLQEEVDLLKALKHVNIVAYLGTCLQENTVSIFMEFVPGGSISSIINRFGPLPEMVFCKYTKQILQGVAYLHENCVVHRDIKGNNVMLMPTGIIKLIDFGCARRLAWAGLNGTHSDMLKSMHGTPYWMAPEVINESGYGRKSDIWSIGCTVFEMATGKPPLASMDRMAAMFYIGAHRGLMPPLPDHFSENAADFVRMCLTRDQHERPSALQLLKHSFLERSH
Assay: Inhibition of YSK4 (unknown origin) at 1 uM relative to control
Conditions: values are per cent of control
How it was run: (§1)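 KinomeSCAN competitive binding panel of 100 kinases; compounds tested at 1 µM in duplicate; read-out is percent […] control.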

Compared with COc1ccc(-c2nc(-c3ccnc(N)n3)sc2C(N)=O)c(Cl)c1, NC(=O)c1sc(-c2ccnc(N)n2)nc1-c1ccc(Cl)cc1Cl is higher in residual binding, % of control: 34% for the first, 41% for the second.

Compound CCOC(=O)c1sc(-c2ccncc2)nc1O has a residual binding, % of control of 97%.

Biological target: Cyclin-dependent kinase 18 (Homo sapiens) (UniProt Q07002)
Assay: Inhibition of PCTK3 (unknown origin) at 1 uM relative to control
Conditions: values are per cent of control
How it was run: as §1

Cyclin-dependent kinase 18 (Homo sapiens), sequence (Q07002 whole entry): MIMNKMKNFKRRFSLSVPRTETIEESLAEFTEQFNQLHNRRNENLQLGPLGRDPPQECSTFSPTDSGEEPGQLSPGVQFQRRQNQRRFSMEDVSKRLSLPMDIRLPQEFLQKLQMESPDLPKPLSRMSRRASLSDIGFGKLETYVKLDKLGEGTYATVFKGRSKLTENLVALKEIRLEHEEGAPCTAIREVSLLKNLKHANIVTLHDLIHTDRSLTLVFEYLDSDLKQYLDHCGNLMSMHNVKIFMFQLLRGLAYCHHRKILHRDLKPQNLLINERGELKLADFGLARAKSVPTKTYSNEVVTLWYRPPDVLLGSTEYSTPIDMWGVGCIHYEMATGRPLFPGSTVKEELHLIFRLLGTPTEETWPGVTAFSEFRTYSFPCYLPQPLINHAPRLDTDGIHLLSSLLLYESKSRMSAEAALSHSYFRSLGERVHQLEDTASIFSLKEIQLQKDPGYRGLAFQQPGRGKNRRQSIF

COc1ccc(-c2nc(-c3ccnc(N)n3)sc2C(N)=O)c(Cl)c1 and NC(=O)c1sc(-c2ccnc(N)n2)nc1-c1ccc(Cl)cc1Cl are the same in residual binding, % of control: 100% for the first, 100% for the second.

In the case of CCOC(=O)c1sc(-c2ccncc2)nc1O, the residual binding, % of control is reported as 76%.

Biological target: Rho-associated protein kinase 2 (Homo sapiens) (UniProt O75116)
Assay: Inhibition of ROCK2 (unknown origin) at 1 uM relative to control
Conditions: values are per cent of control
How it was run: as §1

First: COc1ccc(-c2nc(-c3ccnc(N)n3)sc2C(N)=O)c(Cl)c1
Second: NC(=O)c1sc(-c2ccnc(N)n2)nc1-c1ccc(Cl)cc1Cl
The residual binding, % of control of the first is lower: 27% for the first, 34% for the second.

For CCOC(=O)c1sc(-c2ccncc2)nc1O, the residual binding, % of control was 92%.

Biological target: Proto-oncogene tyrosine-protein kinase Src (Homo sapiens) (UniProt P12931)
Assay: Inhibition of SRC (unknown origin) at 1 uM relative to control
Conditions: values are per cent of control
How it was run: as §1

Proto-oncogene tyrosine-protein kinase Src (Homo sapiens), sequence (P12931 2-536 limits assumed): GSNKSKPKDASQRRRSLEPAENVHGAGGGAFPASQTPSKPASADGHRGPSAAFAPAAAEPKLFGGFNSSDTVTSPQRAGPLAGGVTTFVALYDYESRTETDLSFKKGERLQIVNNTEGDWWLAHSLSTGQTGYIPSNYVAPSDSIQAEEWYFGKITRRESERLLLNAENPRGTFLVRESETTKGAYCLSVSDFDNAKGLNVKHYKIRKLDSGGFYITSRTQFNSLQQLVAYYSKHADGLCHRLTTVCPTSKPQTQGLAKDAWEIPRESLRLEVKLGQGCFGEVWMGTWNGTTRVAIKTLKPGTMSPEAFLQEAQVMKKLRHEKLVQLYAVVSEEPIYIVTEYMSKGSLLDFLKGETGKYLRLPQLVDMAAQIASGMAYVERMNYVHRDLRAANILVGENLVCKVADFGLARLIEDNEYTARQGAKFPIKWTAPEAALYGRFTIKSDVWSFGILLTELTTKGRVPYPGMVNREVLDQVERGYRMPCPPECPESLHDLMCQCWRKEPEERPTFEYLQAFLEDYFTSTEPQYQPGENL

COc1ccc(-c2nc(-c3ccnc(N)n3)sc2C(N)=O)c(Cl)c1 and NC(=O)c1sc(-c2ccnc(N)n2)nc1-c1ccc(Cl)cc1Cl are the same in residual binding, % of control: 100% for the first, 100% for the second.

For CCOC(=O)c1sc(-c2ccncc2)nc1O, the residual binding, % of control was 81%.

Biological target: Hepatocyte growth factor receptor (Homo sapiens) (UniProt P08581)
Assay: Inhibition of MET (unknown origin) at 1 uM relative to control; values are per cent of control
Conditions: not given

Hepatocyte growth factor receptor (Homo sapiens), sequence (P08581 whole entry): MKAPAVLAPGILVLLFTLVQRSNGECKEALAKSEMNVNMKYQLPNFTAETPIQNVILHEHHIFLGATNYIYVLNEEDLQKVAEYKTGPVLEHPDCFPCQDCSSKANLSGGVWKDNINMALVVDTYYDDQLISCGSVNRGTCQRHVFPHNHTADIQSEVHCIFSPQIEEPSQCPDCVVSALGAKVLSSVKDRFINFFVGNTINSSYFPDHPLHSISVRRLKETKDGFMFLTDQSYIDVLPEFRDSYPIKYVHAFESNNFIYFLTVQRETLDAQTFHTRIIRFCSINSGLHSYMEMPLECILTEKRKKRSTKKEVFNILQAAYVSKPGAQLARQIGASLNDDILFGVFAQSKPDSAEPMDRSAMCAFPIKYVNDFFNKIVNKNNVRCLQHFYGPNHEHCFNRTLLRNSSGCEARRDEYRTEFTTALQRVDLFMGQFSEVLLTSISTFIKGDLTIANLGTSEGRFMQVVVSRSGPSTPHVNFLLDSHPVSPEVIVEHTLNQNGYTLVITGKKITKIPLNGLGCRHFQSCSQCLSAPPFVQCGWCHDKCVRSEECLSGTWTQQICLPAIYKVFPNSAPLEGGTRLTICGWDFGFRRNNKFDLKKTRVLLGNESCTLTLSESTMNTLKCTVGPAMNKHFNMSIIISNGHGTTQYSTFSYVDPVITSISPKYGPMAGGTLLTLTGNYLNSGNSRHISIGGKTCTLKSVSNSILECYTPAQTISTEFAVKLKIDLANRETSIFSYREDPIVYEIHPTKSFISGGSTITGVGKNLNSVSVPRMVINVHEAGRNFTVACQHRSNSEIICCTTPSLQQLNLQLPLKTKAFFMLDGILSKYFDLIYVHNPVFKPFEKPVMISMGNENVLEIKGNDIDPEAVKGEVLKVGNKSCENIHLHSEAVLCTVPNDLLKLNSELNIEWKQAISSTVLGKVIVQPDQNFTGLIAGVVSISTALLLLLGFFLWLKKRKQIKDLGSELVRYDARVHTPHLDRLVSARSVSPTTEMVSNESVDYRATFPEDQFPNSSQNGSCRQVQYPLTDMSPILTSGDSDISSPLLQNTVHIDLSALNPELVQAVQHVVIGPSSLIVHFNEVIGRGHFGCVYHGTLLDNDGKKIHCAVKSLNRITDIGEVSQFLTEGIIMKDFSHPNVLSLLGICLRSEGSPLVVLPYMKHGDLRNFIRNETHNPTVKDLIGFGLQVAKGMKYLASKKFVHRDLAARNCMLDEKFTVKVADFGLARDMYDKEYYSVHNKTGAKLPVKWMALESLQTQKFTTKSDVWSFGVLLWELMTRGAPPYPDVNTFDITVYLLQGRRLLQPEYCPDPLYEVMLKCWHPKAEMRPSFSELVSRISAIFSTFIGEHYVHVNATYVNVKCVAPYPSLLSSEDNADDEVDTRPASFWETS

Going from COc1ccc(-c2nc(-c3ccnc(N)n3)sc2C(N)=O)c(Cl)c1 to NC(=O)c1sc(-c2ccnc(N)n2)nc1-c1ccc(Cl)cc1Cl, the residual activity rises from 86% to 88%.

Compound CCOC(=O)c1sc(-c2ccncc2)nc1O has a residual activity of 81%.

Biological target: Ephrin type-A receptor 4 (Homo sapiens) (UniProt P54764)
Assay: Inhibition of EPHA4 (unknown origin) at 1 uM relative to control; values are per cent of control
Conditions: not given

Ephrin type-A receptor 4 (Homo sapiens), sequence (P54764 whole entry): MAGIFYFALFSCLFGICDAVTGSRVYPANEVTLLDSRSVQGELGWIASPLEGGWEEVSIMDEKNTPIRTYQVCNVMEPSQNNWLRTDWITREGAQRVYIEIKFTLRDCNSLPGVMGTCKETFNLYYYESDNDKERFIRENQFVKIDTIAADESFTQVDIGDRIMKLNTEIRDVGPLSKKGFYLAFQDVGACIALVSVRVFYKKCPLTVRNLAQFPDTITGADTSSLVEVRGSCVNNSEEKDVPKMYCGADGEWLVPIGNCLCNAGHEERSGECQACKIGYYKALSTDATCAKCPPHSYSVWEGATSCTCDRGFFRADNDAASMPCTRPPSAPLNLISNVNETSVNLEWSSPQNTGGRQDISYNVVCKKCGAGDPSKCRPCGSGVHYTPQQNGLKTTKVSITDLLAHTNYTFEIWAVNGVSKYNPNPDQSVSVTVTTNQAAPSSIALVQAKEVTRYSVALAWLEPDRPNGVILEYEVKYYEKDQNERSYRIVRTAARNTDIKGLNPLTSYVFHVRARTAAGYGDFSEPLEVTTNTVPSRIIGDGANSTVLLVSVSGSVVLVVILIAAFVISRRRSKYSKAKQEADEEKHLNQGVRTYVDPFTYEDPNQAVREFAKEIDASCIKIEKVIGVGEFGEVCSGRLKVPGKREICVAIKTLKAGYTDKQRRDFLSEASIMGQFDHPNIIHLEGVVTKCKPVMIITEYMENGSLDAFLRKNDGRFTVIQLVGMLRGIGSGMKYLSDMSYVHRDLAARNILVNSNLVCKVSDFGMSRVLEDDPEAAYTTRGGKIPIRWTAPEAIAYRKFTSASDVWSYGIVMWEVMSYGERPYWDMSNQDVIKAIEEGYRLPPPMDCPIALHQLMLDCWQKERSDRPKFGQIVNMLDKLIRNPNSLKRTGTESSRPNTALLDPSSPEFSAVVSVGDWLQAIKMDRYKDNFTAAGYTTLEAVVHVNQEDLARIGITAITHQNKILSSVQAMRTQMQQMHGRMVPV

First: COc1ccc(-c2nc(-c3ccnc(N)n3)sc2C(N)=O)c(Cl)c1
Second: NC(=O)c1sc(-c2ccnc(N)n2)nc1-c1ccc(Cl)cc1Cl
The residual activity of the first is higher: 100% for the first, 72% for the second.

CCOC(=O)c1sc(-c2ccncc2)nc1O gave a residual activity of 58%.

Biological target: T2, Ephrin type-B receptor 3 (Homo sapiens) (UniProt P54753)
T2 sequence (whole entry): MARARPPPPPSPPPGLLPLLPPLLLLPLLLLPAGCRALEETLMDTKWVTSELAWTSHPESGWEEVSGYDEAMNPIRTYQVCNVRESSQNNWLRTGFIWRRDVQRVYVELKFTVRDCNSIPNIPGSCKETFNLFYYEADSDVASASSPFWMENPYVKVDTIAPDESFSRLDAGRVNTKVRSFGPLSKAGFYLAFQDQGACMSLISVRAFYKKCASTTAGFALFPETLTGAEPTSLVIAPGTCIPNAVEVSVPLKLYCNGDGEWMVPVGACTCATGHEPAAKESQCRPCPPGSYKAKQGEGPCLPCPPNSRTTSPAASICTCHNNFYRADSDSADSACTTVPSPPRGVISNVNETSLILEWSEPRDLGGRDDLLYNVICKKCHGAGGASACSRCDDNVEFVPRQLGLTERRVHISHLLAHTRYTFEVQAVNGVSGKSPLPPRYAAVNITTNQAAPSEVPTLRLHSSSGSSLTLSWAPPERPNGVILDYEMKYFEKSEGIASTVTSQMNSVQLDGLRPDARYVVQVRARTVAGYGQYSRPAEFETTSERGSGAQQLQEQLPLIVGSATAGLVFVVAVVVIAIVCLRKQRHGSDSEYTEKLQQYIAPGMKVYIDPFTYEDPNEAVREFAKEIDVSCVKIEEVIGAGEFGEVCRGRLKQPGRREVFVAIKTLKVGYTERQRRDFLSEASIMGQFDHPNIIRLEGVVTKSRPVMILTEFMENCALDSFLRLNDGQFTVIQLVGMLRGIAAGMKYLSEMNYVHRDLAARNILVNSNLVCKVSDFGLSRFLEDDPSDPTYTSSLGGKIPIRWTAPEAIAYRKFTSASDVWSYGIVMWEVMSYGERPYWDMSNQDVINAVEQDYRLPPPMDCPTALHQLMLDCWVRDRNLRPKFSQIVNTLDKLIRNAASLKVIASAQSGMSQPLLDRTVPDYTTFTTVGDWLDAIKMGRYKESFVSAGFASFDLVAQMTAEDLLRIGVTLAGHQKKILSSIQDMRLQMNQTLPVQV
Assay: Inhibition of EPHB3 (unknown origin) at 1 uM relative to control; values are per cent of control
Conditions: not given

First: COc1ccc(-c2nc(-c3ccnc(N)n3)sc2C(N)=O)c(Cl)c1
Second: NC(=O)c1sc(-c2ccnc(N)n2)nc1-c1ccc(Cl)cc1Cl
The residual activity of the first is higher: 97% for the first, 86% for the second.

Work on CCOC(=O)c1sc(-c2ccncc2)nc1O yielded a residual activity of 71%.

Biological target: Casein kinase II subunit alpha (Homo sapiens) (UniProt P68400)
Assay: Inhibition of CSNK2A1 (unknown origin) at 1 uM relative to control; values are per cent of control
Conditions: not given

Casein kinase II subunit alpha (Homo sapiens), sequence (P68400 whole entry, looked up): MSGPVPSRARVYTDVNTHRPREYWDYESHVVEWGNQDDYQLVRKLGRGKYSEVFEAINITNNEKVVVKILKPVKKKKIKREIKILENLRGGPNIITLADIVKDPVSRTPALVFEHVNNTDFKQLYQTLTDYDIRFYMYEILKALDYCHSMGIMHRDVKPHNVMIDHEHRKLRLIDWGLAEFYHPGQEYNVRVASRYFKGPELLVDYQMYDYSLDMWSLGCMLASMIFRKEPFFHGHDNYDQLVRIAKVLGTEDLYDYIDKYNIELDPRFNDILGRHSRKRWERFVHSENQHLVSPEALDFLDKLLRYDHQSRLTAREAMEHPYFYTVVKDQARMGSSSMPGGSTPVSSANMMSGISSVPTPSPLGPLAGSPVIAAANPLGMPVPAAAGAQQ

Going from COc1ccc(-c2nc(-c3ccnc(N)n3)sc2C(N)=O)c(Cl)c1 to NC(=O)c1sc(-c2ccnc(N)n2)nc1-c1ccc(Cl)cc1Cl, the residual activity falls from 95% to 66%.

CCOC(=O)c1sc(-c2ccncc2)nc1O showed a residual activity of 50%.

Biological target: Tyrosine-protein kinase ABL1 (Homo sapiens) (UniProt P00519)
Assay: Inhibition of phosphorylated ABL1 (unknown origin) at 1 uM relative to control; values are per cent of control
Conditions: not given

Tyrosine-protein kinase ABL1 (Homo sapiens), sequence (P00519 whole entry): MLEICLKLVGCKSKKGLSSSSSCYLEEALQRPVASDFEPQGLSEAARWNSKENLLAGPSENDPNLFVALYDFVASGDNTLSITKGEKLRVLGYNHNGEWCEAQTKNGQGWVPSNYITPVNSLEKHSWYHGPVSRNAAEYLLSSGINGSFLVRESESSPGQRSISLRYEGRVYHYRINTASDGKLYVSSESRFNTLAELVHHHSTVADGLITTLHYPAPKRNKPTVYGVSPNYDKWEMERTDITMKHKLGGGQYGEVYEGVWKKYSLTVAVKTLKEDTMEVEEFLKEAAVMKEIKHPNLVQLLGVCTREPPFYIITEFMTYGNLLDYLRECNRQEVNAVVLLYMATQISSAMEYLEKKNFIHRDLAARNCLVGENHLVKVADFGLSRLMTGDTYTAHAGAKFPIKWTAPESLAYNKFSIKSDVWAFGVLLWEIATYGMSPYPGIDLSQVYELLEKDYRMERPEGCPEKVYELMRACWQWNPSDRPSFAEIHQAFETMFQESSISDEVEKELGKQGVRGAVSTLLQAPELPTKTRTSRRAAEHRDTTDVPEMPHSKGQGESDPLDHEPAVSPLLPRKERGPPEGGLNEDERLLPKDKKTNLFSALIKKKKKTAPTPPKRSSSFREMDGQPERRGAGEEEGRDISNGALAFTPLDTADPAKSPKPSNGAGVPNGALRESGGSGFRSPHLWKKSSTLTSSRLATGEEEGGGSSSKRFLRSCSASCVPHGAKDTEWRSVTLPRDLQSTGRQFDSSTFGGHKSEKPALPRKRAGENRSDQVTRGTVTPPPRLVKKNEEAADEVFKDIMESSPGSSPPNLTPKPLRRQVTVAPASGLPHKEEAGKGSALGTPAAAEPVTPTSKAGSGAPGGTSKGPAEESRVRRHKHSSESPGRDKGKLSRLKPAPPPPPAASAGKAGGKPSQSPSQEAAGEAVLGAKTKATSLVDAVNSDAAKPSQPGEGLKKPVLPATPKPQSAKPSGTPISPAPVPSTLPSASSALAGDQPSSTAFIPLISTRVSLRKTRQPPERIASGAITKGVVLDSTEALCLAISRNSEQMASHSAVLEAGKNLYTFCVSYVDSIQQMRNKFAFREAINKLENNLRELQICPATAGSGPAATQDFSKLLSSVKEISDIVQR

Going from COc1ccc(-c2nc(-c3ccnc(N)n3)sc2C(N)=O)c(Cl)c1 to NC(=O)c1sc(-c2ccnc(N)n2)nc1-c1ccc(Cl)cc1Cl, the residual activity rises from 90% to 100%.

Work on CCOC(=O)c1sc(-c2ccncc2)nc1O yielded a residual activity of 100%.
